# Active and inactive are the calls of the source.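 Rule for the calls, unless noted: active = viability at or below 10% of carrier control in both of two separate runs; inconclusive = viability at or below 10% in only one of the two runs; inactive = the rest.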
# Assays:
# [1] = reducers of endogenous Her2 protein level, primary screen, SKBR3 breast tumor cells, AlphaScreen, ATP viability (AID 461;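 active = Her2 level under about 52% in both replicate screens, with viability over 70% of control, limit read from the data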;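 for Her2 level: lower value means less Her2 protein in the cells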;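 for viability: percent of carrier control wells set as 100% viability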); details: 18-24 h, measured here: SKBR3 viability, ATP luminescence, at 10 µM
# [2] = biological target: Receptor tyrosine-protein kinase erbB-2 (Homo sapiens) (UniProt P04626); test: as above; details: 18-24 h, at 10 µM, stronger effect = lower value
# [3] = SK-BR-3 cell growth inhibitors, pilot screen, 24 h, human (AID 572); details: SK-BR-3 viability, CellTiter-Glo luminescence, at 10 µM, stronger effect = lower value;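 note: compound exposure lasted between 18 and 24 h rather than exactly 24 h; 100% = carrier-treated control wells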
# [4] = HUVEC growth inhibition – cell-based, human, primary screen (AID 575;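 active = viability at or below 30% in both replicate assays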;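 note: 100% = median of untreated cell wells with 0.1% DMSO on each plate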); details: HUVEC proliferation, CellTiter-Glo luminescence, 72 h; at 10 µM; stronger effect = lower value
# Procedure, shortened: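 Test system: HUVEC primary cells. Quantity: 1250 endothelial cells in each well. Dosing: single-point 10 µM, DMSO 0.1% final. Incubation: 72 h treatment at 37 °C. Measured by: CTG luminescence. Control set: DMSO cell controls and MePR drug controls. Plate: collagen-coated 384-well format.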
# [5] = growth inhibitors of H69AR lung tumor, primary screen, human, duplicate replicates (AID 580;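 active = viability at or under a set limit in both replicates, limit being median viability minus 3 SD, cut at about 48% in these data, passing the limit was not always enough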;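 note: 100% = mean luminescence of untreated wells and 0% = no signal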); details: H69AR lung tumor cells viability, ATP luminescence, 72 h; at 10 µM; stronger effect = lower value
# [6] = reversal of MRP1-mediated doxorubicin resistance, pilot screen, H69AR cells, doxorubicin co-treatment (AID 601;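 active = viability loss from added drug above about 55%, and viability with drug at most 40%, in both replicates, limit read from the data, passing the limit was not always enough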); details: CellTiter-Glo, 72 h, at 10 µM; for differential viability (reversal): stronger effect = higher value
# [7] = 384-well plate pilot, post-Golgi transport modulator project, inhibition of yeast transport mutant growth (AID 636; in the data active = inhibition above about 31%); details: absorbance 615 nm, about 18 h, stronger effect = higher value
# [8] = growth suppression of yeast trafficking mutant, preliminary HTS, modulators of trafficking downstream of Golgi apparatus project, 1536-format plate, OD 615 nm (AID 637; in the data active = inhibition above about 30%); details: yeast transport mutant growth, absorbance 615 nm, 18 h; stronger effect = higher value
# [9] = H69AR cells + 2 uM doxorubicin, measured here: viability with 2 uM doxorubicin, stronger effect = lower value
# [10] = H69AR cells, compound alone cytotoxicity
# Sequence of Receptor tyrosine-protein kinase erbB-2 (Homo sapiens) (P04626 whole entry, looked up): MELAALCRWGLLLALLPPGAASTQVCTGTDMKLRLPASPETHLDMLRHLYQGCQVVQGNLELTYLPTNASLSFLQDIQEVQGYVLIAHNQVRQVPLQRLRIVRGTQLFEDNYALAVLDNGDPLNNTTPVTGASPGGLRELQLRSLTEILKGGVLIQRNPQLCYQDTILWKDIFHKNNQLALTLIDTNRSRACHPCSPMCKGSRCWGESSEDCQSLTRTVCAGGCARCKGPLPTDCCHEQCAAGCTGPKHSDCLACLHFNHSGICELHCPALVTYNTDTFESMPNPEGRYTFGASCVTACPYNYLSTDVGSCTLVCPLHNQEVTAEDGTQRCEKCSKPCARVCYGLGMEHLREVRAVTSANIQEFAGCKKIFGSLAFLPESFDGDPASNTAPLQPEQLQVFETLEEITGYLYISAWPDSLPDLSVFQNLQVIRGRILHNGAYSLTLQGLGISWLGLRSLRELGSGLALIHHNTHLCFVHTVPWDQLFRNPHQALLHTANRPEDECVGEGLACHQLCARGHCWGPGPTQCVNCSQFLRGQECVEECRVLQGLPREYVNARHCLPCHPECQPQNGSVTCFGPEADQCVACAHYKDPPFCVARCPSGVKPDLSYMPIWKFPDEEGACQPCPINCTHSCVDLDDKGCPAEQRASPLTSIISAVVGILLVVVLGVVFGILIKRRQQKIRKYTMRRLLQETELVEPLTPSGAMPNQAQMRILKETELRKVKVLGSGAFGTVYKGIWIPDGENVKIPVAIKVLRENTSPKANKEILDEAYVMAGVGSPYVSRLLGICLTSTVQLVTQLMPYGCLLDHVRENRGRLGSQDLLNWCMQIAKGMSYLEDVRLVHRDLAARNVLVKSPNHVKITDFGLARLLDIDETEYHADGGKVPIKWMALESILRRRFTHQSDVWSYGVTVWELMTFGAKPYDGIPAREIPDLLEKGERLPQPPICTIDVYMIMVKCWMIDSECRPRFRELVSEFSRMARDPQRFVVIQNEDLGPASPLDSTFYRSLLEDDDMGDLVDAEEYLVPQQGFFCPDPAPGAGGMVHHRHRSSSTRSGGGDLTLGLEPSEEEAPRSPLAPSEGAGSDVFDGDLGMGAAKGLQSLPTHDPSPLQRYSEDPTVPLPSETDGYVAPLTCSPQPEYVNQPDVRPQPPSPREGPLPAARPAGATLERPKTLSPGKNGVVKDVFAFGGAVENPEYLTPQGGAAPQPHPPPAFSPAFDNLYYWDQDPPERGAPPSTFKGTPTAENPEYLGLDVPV
SMILES,viability [1] [%],Her2 level [2],viability [3],viability [4],viability [5],differential viability (reversal) ([6]; H69AR cells + 2 uM doxorubicin),"viability [6, 9] [%]","viability [6, 10] [%]",inhibition [7],inhibition [8]
CN(C)c1ccc(C(=O)OCC(=O)NC2CCCCC2)cc1,106,97% (inactive),106% (inactive),98.1% (inactive),91.5% (inactive),8.63% (inactive),82.9,91.5,-5.6% (inactive),5.81% (inactive)
CC(=O)N1CCc2cc(S(=O)(=O)CCC(=O)Nc3cccc(F)c3)ccc21,109,104% (inactive),109% (inactive),97.3% (inactive),93.8% (inactive),13.1% (inactive),80.7,93.8,-4.74% (inactive),-1.5% (inactive)
CC(C)[C@H](NC(=O)NCc1ccc(Cl)cc1)C(=O)O,86,77% (inactive),86% (inactive),89.1% (inactive),103% (inactive),11.2% (inactive),91.9,103,-4% (inactive),-4.75% (inactive)
COC(=O)c1ccc(C(=O)OC)c(NC(=O)Nc2ccc3c(c2)OCO3)c1,86.5,106% (inactive),86.5% (inactive),89.1% (inactive),92.7% (inactive),-2.65% (inactive),95.4,92.7,-0.78% (inactive),-9.67% (inactive)
CCN(CC)S(=O)(=O)c1ccc(C(=O)N2CCN=C2SCc2cccnc2)cc1,82.5,95.5% (inactive),82.5% (inactive),79.7% (inactive),84.5% (inactive),-3.98% (inactive),88.5,84.5,-3.38% (inactive),-3.02% (inactive)
Cc1nc2sc(C(c3cccc(F)c3)N3CCN(C(=O)c4ccco4)CC3)c(O)n2n1 (stereo not given),94,109% (inactive),94% (inactive),120% (inactive),99.3% (inactive),2.58% (inactive),96.7,99.3,-5% (inactive),-9.83% (inactive)
CCOC(=O)c1ccc(NC(=O)CSc2nnc(COc3ccccc3)n2C)cc1,110,113% (inactive),110% (inactive),85.3% (inactive),107% (inactive),8.77% (inactive),98.1,107,-1.3% (inactive),-9.67% (inactive)
CCN(CC)C(=O)c1ccc(NS(=O)(=O)c2ccccc2)cc1,89.5,130% (inactive),89.5% (inactive),111% (inactive),86.1% (inactive),-1.12% (inactive),87.3,86.1,-1.32% (inactive),-3.44% (inactive)
CCOC(=O)C1CCN(c2c(NC3CCCCCCC3)c(=O)c2=O)CC1,90,112% (inactive),90% (inactive),92.2% (inactive),79.7% (inactive),8.71% (inactive),71,79.7,0.64% (inactive),0.5% (inactive)
CCCCOc1ccc(-c2nnn(C(C)(C)C(=O)OC)n2)cc1,96,107% (inactive),96% (inactive),86% (inactive),92.2% (inactive),-7.05% (inactive),99.3,92.2,-0.91% (inactive),-4.29% (inactive)
CC1(C)CC(=O)C(C=NCc2ccc3c(c2)OCO3)=C(O)C1,104,95.5% (inactive),104% (inactive),96.6% (inactive),91.3% (inactive),5% (inactive),86.3,91.3,0.65% (inactive),-4.92% (inactive)
CCC(C)NC(=O)CSC1=Nc2ccccc2C2=NC(CC(=O)NCc3ccccc3)C(=O)N12 (stereo not given),96.5,88% (inactive),96.5% (inactive),85.7% (inactive),107% (inactive),13.1% (inactive),94.2,107,-3.03% (inactive),-3.02% (inactive)
CN1CCN(c2nc3c(c(=O)[nH]c(=O)n3C)n2CCOc2ccccc2)CC1,75.5,85.5% (inactive),75.5% (inactive),80.1% (inactive),92.2% (inactive),0.615% (inactive),91.5,92.2,-6.49% (inactive),2.62% (inactive)
COc1ccccc1-c1cc(C(=O)Nc2cc(C)nn2-c2ccccc2)no1,89,81.5% (inactive),89% (inactive),61% (inactive),15.5% (active),-33.6% (inactive),49.1,15.5,7.84% (inactive),-3.11% (inactive)
